Reference: ChEMBL document CHEMBL3091291, “Synthesis and pharmacological characterization of benzenesulfonamides as dual species inhibitors of human and murine mPGES-1” (Bioorg Med Chem, 2013)

What was measured:
[1] = target: T1, Polyunsaturated fatty acid 5-lipoxygenase (Homo sapiens) (UniProt P09917); experiment: Inhibition of calcium ionophore (A23187)-stimulated human 5-LO assessed as reduction of LTB4 production by measuring remaining activity at 100 uM preincubated for 15 mins followed by calcium ionophore (A23187) addition measured after 15 mins by LC-MS/MS analysis
T1 sequence (whole entry): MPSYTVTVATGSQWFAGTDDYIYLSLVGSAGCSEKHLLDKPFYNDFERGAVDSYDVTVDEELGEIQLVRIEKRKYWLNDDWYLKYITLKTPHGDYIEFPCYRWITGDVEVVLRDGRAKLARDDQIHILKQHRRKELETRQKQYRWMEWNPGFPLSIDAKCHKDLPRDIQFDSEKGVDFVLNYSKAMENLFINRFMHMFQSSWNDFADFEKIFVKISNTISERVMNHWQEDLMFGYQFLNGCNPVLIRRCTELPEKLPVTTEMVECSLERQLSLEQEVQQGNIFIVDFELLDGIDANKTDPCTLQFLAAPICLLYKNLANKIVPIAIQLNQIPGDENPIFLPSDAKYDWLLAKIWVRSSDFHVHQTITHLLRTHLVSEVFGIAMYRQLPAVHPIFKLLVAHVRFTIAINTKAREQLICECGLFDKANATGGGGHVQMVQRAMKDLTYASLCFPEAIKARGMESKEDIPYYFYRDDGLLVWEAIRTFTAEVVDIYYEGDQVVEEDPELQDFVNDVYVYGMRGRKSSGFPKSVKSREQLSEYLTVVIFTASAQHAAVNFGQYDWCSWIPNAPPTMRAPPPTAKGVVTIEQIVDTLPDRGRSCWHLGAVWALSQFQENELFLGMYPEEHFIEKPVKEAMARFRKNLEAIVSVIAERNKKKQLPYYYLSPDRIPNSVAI
In short: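 Heparinized human whole blood (500 µL) preincubated with compound 15 min at 37 °C, then stimulated with 20 µM calcium ionophore A23187 in autologous plasma for 15 min at 37 °C. Plasma spiked with deuterated LTB₄ and HETE internal standards, extracted into ethyl acetate, analysed by LC–MS/MS. Inhibition scored when a level fell by 33% or more versus control.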

[2] = target: Prostaglandin G/H synthase 1 (Homo sapiens) (UniProt P23219); experiment: Inhibition of COX1 in human whole blood assessed as reduction in TXB2 production by measuring remaining activity at 100 uM after 1 hr by LC-MS/MS analysis
Chain of Prostaglandin G/H synthase 1 (Homo sapiens) (P23219 whole entry): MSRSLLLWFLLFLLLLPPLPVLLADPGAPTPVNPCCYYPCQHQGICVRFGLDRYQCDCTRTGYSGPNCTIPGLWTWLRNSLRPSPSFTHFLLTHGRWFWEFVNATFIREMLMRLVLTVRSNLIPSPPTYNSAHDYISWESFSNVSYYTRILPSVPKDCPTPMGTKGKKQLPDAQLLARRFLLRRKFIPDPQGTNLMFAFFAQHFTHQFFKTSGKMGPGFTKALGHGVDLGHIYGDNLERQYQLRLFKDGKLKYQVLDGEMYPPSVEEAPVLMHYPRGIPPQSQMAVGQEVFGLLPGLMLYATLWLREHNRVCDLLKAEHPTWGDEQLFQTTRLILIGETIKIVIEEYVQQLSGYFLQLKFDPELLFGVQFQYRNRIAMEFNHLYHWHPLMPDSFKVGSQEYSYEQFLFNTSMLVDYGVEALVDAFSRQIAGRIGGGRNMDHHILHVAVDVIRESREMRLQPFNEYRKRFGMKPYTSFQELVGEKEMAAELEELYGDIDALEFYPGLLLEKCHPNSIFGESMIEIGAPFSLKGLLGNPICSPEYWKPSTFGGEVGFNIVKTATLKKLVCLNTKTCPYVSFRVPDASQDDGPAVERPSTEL

[3] = target: T2, Prostaglandin E synthase (Homo sapiens) (UniProt O14684); experiment: Inhibition of mPGES-1 in human HeLa cells using PGH2 as substrate assessed as inhibition of IL-1beta/TNFalpha-stimulated PGE2 production at 5 uM preincubated for 30 mins followed by substrate addition measured after 1 min by LC-MS/MS analysis; type: cell-based
T2 sequence (whole entry): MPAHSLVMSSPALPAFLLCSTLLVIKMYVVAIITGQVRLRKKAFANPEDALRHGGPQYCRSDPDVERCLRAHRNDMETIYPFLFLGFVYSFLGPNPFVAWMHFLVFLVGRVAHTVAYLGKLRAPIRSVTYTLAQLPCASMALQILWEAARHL
In short: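 Microsomal fraction from HeLa, NIH-3T3 or RAW 264.7 cells, obtained by sonication and ultracentrifugation, resuspended in 0.1 M KPi pH 7.4 with 2.5 mM reduced GSH. Protein at 0.15 mg/mL (HeLa, NIH) or 0.3 mg/mL (RAW) incubated with compound 30 min on ice. Reaction started with 20 µM PGH₂, stopped after 1 min with FeCl₂/citric acid. PGE₂ quantified by SPE and LC–MS/MS. IC50 from four-parameter logistic fit of increasing concentrations.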

Activity [1] [%] | Activity [2] [%] | inhibition [3] [%] | SMILES
90.8 | 92.4 | 90 | O=C(O)c1ccc(S(=O)(=O)N(Cc2ccccc2)Cc2ccc(Oc3ccccc3)cc2)cc1
140 | 85.2 | 79.8 | O=C(O)c1ccc(S(=O)(=O)N(Cc2ccccc2)c2ccc(Oc3ccccc3)cc2)cc1

Second part, the compound before the results:

SMILES | Activity [1] [%] | Activity [2] [%] | inhibition [3] [%]
COc1ccc(CN(Cc2ccccc2)S(=O)(=O)c2ccc(C(=O)O)cc2)cc1 | 110 | 90 | 39.9
COc1ccc(CN(CC2CCCCC2)S(=O)(=O)c2ccc(C(=O)O)cc2)cc1 | 60.4 | 83.6 | 67.9
O=C(O)c1ccc(S(=O)(=O)N(Cc2ccccc2)Cc2ccc(Nc3ccccc3)cc2)cc1 | 47 | 110 | 78.5
